Laboratory results taken from ChEMBL document CHEMBL4715736, “Identification of anticancer agents based on the thieno[2,3-b]pyridine and 1H-pyrazole molecular scaffolds” (2016).

Experiments:
Type in all cases: functional
SF-295 = assay: Growth inhibition of human SF-295 cells assessed as cell growth at 0.01 uM incubated for 48 hrs by sulforhodamine B assay relative to control; conditions: read-out: Activity
MDA-MB-435 [1] = assay: Growth inhibition of human MDA-MB-435 cells assessed as cell growth at 0.01 uM incubated for 48 hrs by sulforhodamine B assay relative to control; conditions: read-out: Activity
SK-MEL-28 [2] = assay: Growth inhibition of human SK-MEL-28 cells assessed as cell growth at 0.01 uM incubated for 48 hrs by sulforhodamine B assay relative to control; conditions: read-out: Activity
OVCAR-8 [3] = assay: Growth inhibition of human OVCAR-8 cells assessed as cell growth at 0.01 uM incubated for 48 hrs by sulforhodamine B assay relative to control; conditions: read-out: Activity
DU-145 [4] = assay: Growth inhibition of human DU-145 cells assessed as cell growth at 0.01 uM incubated for 48 hrs by sulforhodamine B assay relative to control; conditions: read-out: Activity
Outline: (§1)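 NCI Developmental Therapeutics Program NCI60 panel. Compounds that were active in the 10 µM one-dose screen went on to dose–response testing. Growth at each concentration is expressed relative to untreated control (100%). GI50 (concentration giving 50% of maximal inhibition of proliferation) and TGI (concentration giving total growth inhibition) were derived from the curves.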

MDA-MB-231 [5] = assay: Growth inhibition of human MDA-MB-231 cells assessed as cell growth at 0.01 uM incubated for 48 hrs by sulforhodamine B assay relative to control; conditions: read-out: Activity
T47D [6] = assay: Growth inhibition of human T47D cells assessed as cell growth at 0.01 uM incubated for 48 hrs by sulforhodamine B assay relative to control; conditions: read-out: Activity
CCRF-CEM = assay: Growth inhibition of human CCRF-CEM cells assessed as cell growth at 0.1 uM incubated for 48 hrs by sulforhodamine B assay relative to control; conditions: read-out: Activity; outline: as §1
HOP-92 = assay: Growth inhibition of human HOP-92 cells assessed as cell growth at 0.1 uM incubated for 48 hrs by sulforhodamine B assay relative to control; conditions: read-out: Activity
SF-268 = assay: Growth inhibition of human SF-268 cells assessed as cell growth at 0.1 uM incubated for 48 hrs by sulforhodamine B assay relative to control; conditions: read-out: Activity
Malme-3M [7] = assay: Growth inhibition of human Malme-3M cells assessed as cell growth at 0.1 uM incubated for 48 hrs by sulforhodamine B assay relative to control; conditions: read-out: Activity
MDA-MB-435 [8] = assay: Growth inhibition of human MDA-MB-435 cells assessed as cell growth at 0.1 uM incubated for 48 hrs by sulforhodamine B assay relative to control; conditions: read-out: Activity
MOLT-4 = assay: Growth inhibition of human MOLT-4 cells assessed as cell growth at 1 uM incubated for 48 hrs by sulforhodamine B assay relative to control; conditions: read-out: Activity
SF-539 = assay: Growth inhibition of human SF-539 cells assessed as cell growth at 1 uM incubated for 48 hrs by sulforhodamine B assay relative to control; conditions: read-out: Activity
LOX IMVI = assay: Growth inhibition of human LOX IMVI cells assessed as cell growth at 1 uM incubated for 48 hrs by sulforhodamine B assay relative to control; conditions: read-out: Activity
Malme-3M [9] = assay: Growth inhibition of human Malme-3M cells assessed as cell growth at 1 uM incubated for 48 hrs by sulforhodamine B assay relative to control; conditions: read-out: Activity
NCI/ADR-RES = assay: Growth inhibition of human NCI/ADR-RES cells assessed as cell growth at 1 uM incubated for 48 hrs by sulforhodamine B assay relative to control; conditions: read-out: Activity
T47D [10] = assay: Growth inhibition of human T47D cells assessed as cell growth at 1 uM incubated for 48 hrs by sulforhodamine B assay relative to control; conditions: read-out: Activity
SK-MEL-28 [11] = assay: Growth inhibition of human SK-MEL-28 cells assessed as cell growth at 100 uM incubated for 48 hrs by sulforhodamine B assay relative to control; conditions: read-out: Activity
IGROV-1 [12] = assay: Growth inhibition of human IGROV-1 cells assessed as cell growth at 100 uM incubated for 48 hrs by sulforhodamine B assay relative to control; conditions: read-out: Activity
MDA-MB-231 [13] = assay: Growth inhibition of human MDA-MB-231 cells assessed as cell growth at 100 uM incubated for 48 hrs by sulforhodamine B assay relative to control; conditions: read-out: Activity
T47D [14] = assay: Growth inhibition of human T47D cells assessed as cell growth at 100 uM incubated for 48 hrs by sulforhodamine B assay relative to control; conditions: read-out: Activity
RPMI-8226 = assay: Growth inhibition of human RPMI-8226 cells incubated for 48 hrs by sulforhodamine B assay
Outline: (§2)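 NCI DTP 60-line human tumour panel. Dose-response curves were run only for ligands active in the initial 10 µM screen. GI50 (concentration giving 50% of maximal inhibition of proliferation) and TGI (concentration giving total growth inhibition) were derived from these curves.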

NCI-H226 = assay: Growth inhibition of human NCI-H226 cells incubated for 48 hrs by sulforhodamine B assay; conditions: for CC50: read-out: LC50 (the source's name)
Outline: (§3)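 NCI60 panel at the NCI Developmental Therapeutics Program. Only compounds active in the 10 µM screen went to dose-response testing. GI50, the concentration giving 50% of maximal inhibition of proliferation, and TGI, the concentration giving total growth inhibition, were derived from the dose-response curves.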

NCI-H322M = assay: Growth inhibition of human NCI-H322M cells incubated for 48 hrs by sulforhodamine B assay; conditions: for CC50: read-out: LC50 (the source's name); outline: as §3
UACC-257 = assay: Growth inhibition of human UACC-257 cells incubated for 48 hrs by sulforhodamine B assay; outline: as §2
IGROV-1 [15] = assay: Growth inhibition of human IGROV-1 cells incubated for 48 hrs by sulforhodamine B assay; outline: as §3
OVCAR-8 [16] = assay: Growth inhibition of human OVCAR-8 cells incubated for 48 hrs by sulforhodamine B assay; conditions: for CC50: read-out: LC50 (the source's name); outline: as §2
SN12C = assay: Growth inhibition of human SN12C cells incubated for 48 hrs by sulforhodamine B assay; conditions: for CC50: read-out: LC50 (the source's name); outline: as §2
DU-145 [17] = assay: Growth inhibition of human DU-145 cells incubated for 48 hrs by sulforhodamine B assay; conditions: for CC50: read-out: LC50 (the source's name); outline: as §1
MDA-MB-468 = assay: Growth inhibition of human MDA-MB-468 cells incubated for 48 hrs by sulforhodamine B assay; conditions: for CC50: read-out: LC50 (the source's name); outline: as §3
BT-549 = assay: Growth inhibition of human BT-549 cells assessed as cell growth at 1 uM incubated for 48 hrs by sulforhodamine B assay relative to control; conditions: read-out: Activity
HT-29 = assay: Growth inhibition of human HT-29 cells assessed as cell growth at 100 uM incubated for 48 hrs by sulforhodamine B assay relative to control; conditions: read-out: Activity
SK-OV-3 = assay: Growth inhibition of human SK-OV-3 cells incubated for 48 hrs by sulforhodamine B assay; outline: as §2

Work on `CCc1cccc(C)c1NC(=O)c1sc2nc3c(cc2c1N)C(=O)CCC3` yielded a growth at 0.01 µM (SF-295) of 89%, a growth at 0.01 µM (MDA-MB-435 [1]) of 92% and a growth at 0.01 µM (SK-MEL-28 [2]) of 90%. It also gave a growth at 0.01 µM (OVCAR-8 [3]) of 99%, a growth at 0.01 µM (DU-145 [4]) of 101% and a growth at 0.01 µM (MDA-MB-231 [5]) of 97%. The growth at 0.01 µM (T47D [6]) was 97%, the growth at 0.1 µM (CCRF-CEM) was 90% and the growth at 0.1 µM (HOP-92) was 70%. For the same molecule, the growth at 0.1 µM (SF-268) was 96%, the growth at 0.1 µM (Malme-3M [7]) was 86% and the growth at 0.1 µM (MDA-MB-435 [8]) was 71%. The growth at 1 µM (MOLT-4) was 67%, the growth at 1 µM (SF-539) was 8% and the growth at 1 µM (LOX IMVI) was 43%. It also gave a growth at 1 µM (Malme-3M [9]) of 31%, a growth at 1 µM (NCI/ADR-RES) of 33% and a growth at 1 µM (T47D [10]) of 28%. The growth at 100 µM (SK-MEL-28 [11]) was 11%, the growth at 100 µM (IGROV-1 [12]) was 8% and the growth at 100 µM (MDA-MB-231 [13]) was 24%. For the same molecule, the growth at 100 µM (T47D [14]) was -10%, the GI50 (RPMI-8226) was 14.1 nM and the LC50 (RPMI-8226) was > 100 µM. For the same molecule, the TGI (RPMI-8226) was ≥ 100 µM, the GI50 (NCI-H226) was 182 nM and the TGI (NCI-H226) was > 100 µM. The CC50 (NCI-H226) was > 100 µM, the TGI (NCI-H322M) was > 100 µM and the CC50 (NCI-H322M) was > 100 µM. The GI50 (UACC-257) was 0.185 µM, the LC50 (concentration killing 50% of cells) (UACC-257) was > 100 µM and the TGI (UACC-257) was 62.3 µM. For the same molecule, the GI50 (IGROV-1 [15]) was 0.111 µM, the LC50 (IGROV-1 [15]) was > 100 µM and the TGI (IGROV-1 [15]) was > 100 µM. For the same molecule, the GI50 (OVCAR-8 [16]) was 2.13 µM, the TGI (OVCAR-8 [16]) was ≥ 100 µM and the CC50 (OVCAR-8 [16]) was > 100 µM. The GI50 (SN12C) was 10.4 nM, the TGI (SN12C) was > 100 µM and the CC50 (SN12C) was > 100 µM. For the same molecule, the GI50 (DU-145 [17]) was 454 nM, the TGI (DU-145 [17]) was > 100 µM and the CC50 (DU-145 [17]) was > 100 µM. The GI50 (MDA-MB-468) was 261 nM, the TGI (MDA-MB-468) was 60.6 µM and the CC50 (MDA-MB-468) was > 100 µM.
Molecule `Cc1cc(C)c(NC(=O)c2sc3nc4c(cc3c2N)CN(Cc2ccccc2)CC4)c(C)c1` has a growth at 0.01 µM (SF-295) of 86%, a growth at 0.01 µM (MDA-MB-435 [1]) of 92% and a growth at 0.01 µM (SK-MEL-28 [2]) of 97%. The growth at 0.01 µM (OVCAR-8 [3]) was 101%, the growth at 0.01 µM (DU-145 [4]) was 104% and the growth at 0.01 µM (MDA-MB-231 [5]) was 100%. It also gave a growth at 0.01 µM (T47D [6]) of 90%, a growth at 0.1 µM (CCRF-CEM) of 97% and a growth at 0.1 µM (HOP-92) of 70%. For the same molecule, the growth at 0.1 µM (SF-268) was 100%, the growth at 0.1 µM (Malme-3M [7]) was 102% and the growth at 0.1 µM (MDA-MB-435 [8]) was 96%. For the same molecule, the growth at 1 µM (MOLT-4) was 96%, the growth at 1 µM (SF-539) was 88% and the growth at 1 µM (LOX IMVI) was 99%. For the same molecule, the growth at 1 µM (Malme-3M [9]) was 76%, the growth at 1 µM (NCI/ADR-RES) was 69% and the growth at 1 µM (BT-549) was 81%. For the same molecule, the growth at 1 µM (T47D [10]) was 77%, the growth at 100 µM (HT-29) was -26% and the growth at 100 µM (SK-MEL-28 [11]) was -30%. It also gave a growth at 100 µM (IGROV-1 [12]) of 5%, a growth at 100 µM (MDA-MB-231 [13]) of -11% and a growth at 100 µM (T47D [14]) of 1%. The GI50 (RPMI-8226) was 3180 nM, the LC50 (RPMI-8226) was > 100 µM and the TGI (RPMI-8226) was 35.1 µM. For the same molecule, the GI50 (NCI-H226) was 4690 nM, the TGI (NCI-H226) was > 100 µM and the CC50 (NCI-H226) was > 100 µM. The GI50 (NCI-H322M) was 8.65 µM, the TGI (NCI-H322M) was > 100 µM and the CC50 (NCI-H322M) was > 100 µM. For the same molecule, the GI50 (UACC-257) was 6.71 µM, the LC50 (concentration killing 50% of cells) (UACC-257) was > 100 µM and the TGI (UACC-257) was > 100 µM. For the same molecule, the GI50 (IGROV-1 [15]) was 6.54 µM, the LC50 (IGROV-1 [15]) was > 100 µM and the TGI (IGROV-1 [15]) was > 100 µM. For the same molecule, the GI50 (OVCAR-8 [16]) was 4.72 µM, the TGI (OVCAR-8 [16]) was > 100 µM and the CC50 (OVCAR-8 [16]) was > 100 µM. For the same molecule, the GI50 (SK-OV-3) was 5.35 µM, the TGI (SK-OV-3) was > 100 µM and the CC50 (SK-OV-3; read-out: LC50 (the source's name)) was > 100 µM. The GI50 (SN12C) was 5600 nM, the TGI (SN12C) was > 100 µM and the CC50 (SN12C) was > 100 µM. For the same molecule, the GI50 (DU-145 [17]) was 2620 nM, the TGI (DU-145 [17]) was 7.65 µM and the CC50 (DU-145 [17]) was > 100 µM. For the same molecule, the GI50 (MDA-MB-468) was 1780 nM, the TGI (MDA-MB-468) was 88.7 µM and the CC50 (MDA-MB-468) was > 100 µM.
